The values below come from ChEMBL document CHEMBL4138185, “Investigation of the Physical and Bioactive Properties of Bromo- and Iodo-Containing Sponge-Derived Compounds Possessing an Oxyphenylethanamine Core” (J Nat Prod, 2017).

Structures are written as SMILES. Calls of active or inactive are those of the source. The calls are words filed in the database; no cut-off is given here. Some results are limits rather than exact numbers.

Data set [1] relates to Yersinia pseudotuberculosis. The experiment in a line: Inhibition of wild-type Yersinia pseudotuberculosis T3SS-mediated YopE secretion at 71 uM after 2 hrs under low calcium medium by SDS-PAGE analysis relative to control.
Data set [2] deals with Pseudomonas aeruginosa PA103. The experiment in a line: Inhibition of Pseudomonas aeruginosa PA103 T3SS-mediated ExoU secretion at 60 uM after 3 hrs under low calcium medium by SDS-PAGE analysis relative to control.
Data set [3] has as its system Yersinia pseudotuberculosis. The experiment in a line: Inhibition of wild-type Yersinia pseudotuberculosis T3SS-mediated YopE secretion at 30 uM after 2 hrs under low calcium medium by SDS-PAGE analysis relative to control.
Data set [4] deals with Yersinia pseudotuberculosis. The experiment in a line: Toxicity against wild-type Yersinia pseudotuberculosis at 60 uM measured after 15 hrs by MTT assay. In kind it is organism-based. Conditions: in vivo. In outline: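 Wild-type Y. pseudotuberculosis grown at room temperature in 2×YT with test agent at 60 μM, kanamycin at 50 μg/mL, or DMSO. MTT added after 15 h; absorbance at 570 nm used as the metabolic activity read-out.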

Data set [5] deals with Yersinia pseudotuberculosis. The experiment in a line: Growth inhibition of wild-type Yersinia pseudotuberculosis at 60 uM measured at 1 hr interval for 15 hrs. It is filed as organism-based. To be noted: in vivo. In outline:
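Wild-type Y. pseudotuberculosis grown at room temperature in 2×YT with test agent at 60 μM, kanamycin at 50 μg/mL, or DMSO. Absorbance at 600 nm read every hour over 15 h as the growth measure.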

For data set [6], the system named is Yersinia pseudotuberculosis. The experiment in a line: Inhibition of wild-type Yersinia pseudotuberculosis T3SS-mediated YopE secretion at 60 uM after 2 hrs under low calcium medium by SDS-PAGE analysis relative to control.
In data set [7] the test system is Yersinia pseudotuberculosis. The experiment in a line: Inhibition of wild-type Yersinia pseudotuberculosis T3SS-mediated YopE secretion at 120 uM after 2 hrs under low calcium medium by SDS-PAGE analysis relative to control.

With `C/C=C(\C)[C@H](O)[C@H](C)/C=C(C)/C=C/C/C(C)=C/Cc1nc(OC)c(OC)c(O)c1C`, the inhibition in data set [1] is more than 50%.
With `COc1c(Br)cc(CC(O)C(=O)NCCc2ccc(O)c(Br)c2)cc1Br` (centres undefined), the inhibition result in data set [2] is “inactive”. For the same molecule, the inhibition in data set [3] was more than 50%. For the same molecule, the Activity entry in data set [4] is “Non-Toxic”. Moreover, the “growth inhibition (GI)” value in data set [5] was “Non-Toxic”.
Consider `COc1c(Br)cc(CC(O)C(=O)NCCc2ccc(O)c(I)c2)cc1Br` (centres undefined), for which, in data set [2], the inhibition result is “inactive”. The inhibition in data set [6] was more than 50%. Besides, the Activity result in data set [4] was “Non-Toxic”. Besides, in data set [5], the “growth inhibition (GI)” value is reported as “Non-Toxic”.
With `CCC(=O)N(C)CCc1ccc(OCCCNC(=O)Cc2ccc(O)cc2)c(I)c1`, in data set [2], the inhibition result is “inactive”. The inhibition in data set [7] was more than 50%. The Activity result in data set [4] is “Non-Toxic”. In data set [5], the “growth inhibition (GI)” value was “Non-Toxic”.
As to `CCC(=O)N(C)CCc1ccc(OCCCNC(=O)Cc2ccc(O)cc2)c(Br)c1`, the inhibition entry in data set [2] is “inactive”. The inhibition in data set [6] is more than 50%. For the same molecule, the Activity result in data set [4] is reported as “Non-Toxic”. In addition, the “growth inhibition (GI)” value in data set [5] is reported as “Non-Toxic”.
Regarding `CCC(=O)N(C)CCc1cc(Br)c(OCCCNC(=O)Cc2ccc(O)cc2)c(Br)c1`, the inhibition result in data set [2] was “inactive”. Also, the inhibition in data set [7] was more than 50%. Moreover, in data set [4], the Activity entry was “Non-Toxic”. In addition, the “growth inhibition (GI)” value in data set [5] is given as “Non-Toxic”.
Take `CCC(=O)N(C)CCc1cc(Br)c(OCCCNC(=O)Cc2ccc(O)cc2)c(I)c1`: the inhibition result in data set [2] was “inactive”. Besides, the inhibition in data set [3] was more than 50%. Also, the Activity entry in data set [4] is listed as “Non-Toxic”. Besides, in data set [5], the “growth inhibition (GI)” value is given as “Non-Toxic”.
In the case of `CCC(=O)N(C)CCc1ccc(OCCCN(C)C(=O)Cc2ccc(O)cc2)c(Br)c1`, the inhibition entry in data set [2] is “inactive”. In data set [3], the inhibition is more than 50%. For the same molecule, the Activity entry in data set [4] is listed as “Non-Toxic”. In data set [5], the “growth inhibition (GI)” value is “Non-Toxic”.

For orientation: inhibition means the relative decrease from the control value, in per cent.
